Data set [1] is described as follows: folding enthalpy; higher = less favourable; fluorescence melt of hairpins on a sequencing array, two-state fit. The conditions noted are these: sodium 0.088 M. The method, boiled down: (§1)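 Bootstrapped two-state fits yielded melting temperature and folding enthalpy for library hairpins. Cy3 fluorescence, with annealed Cy3 and quencher oligos, was imaged on a sequenced MiSeq flow cell in 50 mM Na-HEPES pH 8.0, 25 mM NaCl in 2.5 °C steps up to 60 °C, and normalised to pre-quench Cy3 and to control constructs. Four replicates were combined by inverse variance, and fitted temperatures were raised by 9.35 °C to match UV melts.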

Data set [2] can be described thus: melting temperature; fluorescence melt of hairpins on a sequencing array, two-state fit, raised by 9.35 °C to match UV melts. The conditions noted are these: sodium 0.088 M. Put shortly: as §1

In the case of GCTCCACCGAAAGGTAGC (((..(((....)))))), in data set [1], the folding enthalpy was -17.2 kcal/mol. The Tm in data set [2] was 33.9 °C.

For the sequence GCTAGCTCGAAAGAGAGC (((..(((....)))))), the folding enthalpy in data set [1] is -12.2 kcal/mol. In data set [2], the Tm came out at 30.4 °C.

On to GTCGTTGGAAACAACAAC ((.((((....)))).)), for which the folding enthalpy in data set [1] is -17.7 kcal/mol. The Tm in data set [2] was determined as 34.8 °C.

GAGGACCGAAAGGTTCTC (((.(((....))).))): in data set [1], the folding enthalpy was -35.2 kcal/mol. Further, in data set [2], the Tm amounted to 59.4 °C.

As for GACCTCGGAAACGGGGTC ((((.((....)).)))), in data set [1], the folding enthalpy was -46.4 kcal/mol. Further, the Tm in data set [2] came out at 55.9 °C.

As for GATCGTTTAGACGATC ((((((....)))))), the folding enthalpy in data set [1] is -38.2 kcal/mol. Further, in data set [2], the Tm amounted to 55.6 °C.

For GAGGGGCGAAAGCCGCTC (((.(((....))).))), the folding enthalpy in data set [1] was -30.6 kcal/mol. The Tm in data set [2] was 69.3 °C.

Take GTGCAAGGAAACTTGCAC (((((((....))))))): the folding enthalpy in data set [1] is -31.8 kcal/mol. The Tm in data set [2] is 65.8 °C.

For GATCGGATCCCCGATC ((((((....)))))), the folding enthalpy in data set [1] was -41.4 kcal/mol. Also, in data set [2], the Tm came to 54 °C.

As for GGTTACGAAAGTAGGACC ((((((....)))..))), in data set [1], the folding enthalpy was -11.5 kcal/mol. The Tm in data set [2] amounted to 32 °C.

GATCTTGGAGAAGATC ((((((....)))))): in data set [1], the folding enthalpy was -29.8 kcal/mol. Further, in data set [2], the Tm amounted to 43.9 °C.

With GAGACGGGAAACCGTTTC ((.((((....)))).)), the folding enthalpy in data set [1] was -23.4 kcal/mol. The Tm in data set [2] is 45.8 °C.

Take GCGACCGAAAGGTGTCGC ((((((....)))..))): the folding enthalpy in data set [1] is -35.5 kcal/mol. For the same sequence, in data set [2], the Tm came out at 59 °C.

As for GATCTATTCGTAGATC ((((((....)))))), the folding enthalpy in data set [1] was -33.5 kcal/mol. Besides, the Tm in data set [2] is 44.8 °C.

For the sequence GATCAAAGGTTTGATC ((((((....)))))), in data set [1], the folding enthalpy is -32.4 kcal/mol. Further, the Tm in data set [2] stood at 44.8 °C.

As to GGGCTGCGAAAGCAACCC (((.(((....))).))), the folding enthalpy in data set [1] is -38.9 kcal/mol. Besides, the Tm in data set [2] is 60.2 °C.

With GCTAGGCGAAAGCCACGC ((..(((....)))..)), in data set [1], the folding enthalpy is -14.3 kcal/mol. For the same sequence, the Tm in data set [2] worked out at 41.5 °C.

Turning to GCCGAACGAAAGTTAGGC (((.(((....))).))), the folding enthalpy in data set [1] was -36.2 kcal/mol. Besides, the Tm in data set [2] is 60.9 °C.

For GTCCGTGGAAACATGGAC ((((.((....)).)))), the folding enthalpy in data set [1] is -36.9 kcal/mol. The Tm in data set [2] turned out to be 53.6 °C.

On to GAATTAGGAAACTAGTTC (((.(((....))).))), for which the folding enthalpy in data set [1] was -16.8 kcal/mol. Moreover, in data set [2], the Tm was 27.1 °C.

With GATCGTACTCACGATC ((((((....)))))), in data set [1], the folding enthalpy was -44.5 kcal/mol. Moreover, the Tm in data set [2] came to 53.9 °C.

Regarding GTGTTGCGAAAGCACAC (((.(((....)))))), in data set [1], the folding enthalpy was -33.8 kcal/mol. In addition, the Tm in data set [2] came out at 56.3 °C.

Consider GACTCCCGAAAGGGGTC (((.(((....)))))), for which the folding enthalpy in data set [1] is -24.9 kcal/mol. Further, the Tm in data set [2] stood at 50.8 °C.

Take GCACAAGGAAACTTATGC (((.(((....))).))): the folding enthalpy in data set [1] is -18.7 kcal/mol. Also, the Tm in data set [2] is 29.4 °C.

For GTGATGCGAAAGCACCAC (((.(((....))).))), the folding enthalpy in data set [1] is -29.2 kcal/mol. Further, the Tm in data set [2] was 54.2 °C.

As to GATTCCGGAAACGGAATC (((((((....))))))), the folding enthalpy in data set [1] was -42.5 kcal/mol. The Tm in data set [2] worked out at 64.7 °C.

As to GGTTTGGGAAACCAGACC (((.(((....))).))), the folding enthalpy in data set [1] is -33.1 kcal/mol. For the same sequence, the Tm in data set [2] came out at 47.8 °C.

On to GCCAAGCGAAAGCTTTGC ((.((((....)))).)), for which, in data set [1], the folding enthalpy is -21.4 kcal/mol. In addition, the Tm in data set [2] was 53.4 °C.

Consider GCCGTAGAAATACGGC ((((((....)))))), for which, in data set [1], the folding enthalpy was -42.4 kcal/mol. In addition, the Tm in data set [2] worked out at 64 °C.

Take GATCAGCTAACTGATC ((((((....)))))): the folding enthalpy in data set [1] was -40 kcal/mol. Further, the Tm in data set [2] is 49.7 °C.

Turning to GATCTGGTTTCAGATC ((((((....)))))), in data set [1], the folding enthalpy is -35.9 kcal/mol. Further, the Tm in data set [2] is 51.1 °C.

In the case of GTGCGCGGAAACGTGCGC (.((.((....)).)).), the folding enthalpy in data set [1] was -25.9 kcal/mol. Besides, the Tm in data set [2] amounted to 59 °C.

Turning to GCGTCTGGAAACGGACGC (((((.(....).))))), in data set [1], the folding enthalpy is -48.5 kcal/mol. Also, the Tm in data set [2] was determined as 64.3 °C.

Take GATCTGAGATCAGATC ((((((....)))))): the folding enthalpy in data set [1] is -36.1 kcal/mol. Further, the Tm in data set [2] was 49.2 °C.

On to GCTTGCCGAAAGGCTAGC (((.(((....))).))), for which the folding enthalpy in data set [1] was -27.8 kcal/mol. Moreover, the Tm in data set [2] stood at 64.4 °C.

For the sequence GTCGTATCGAAAGATGAC (((..(((....)))))), in data set [1], the folding enthalpy is -20 kcal/mol. The Tm in data set [2] is 34.1 °C.

With GCCCTCGAAAGAGCTGGC ((((((....)))..))), the folding enthalpy in data set [1] was -24.7 kcal/mol. For the same sequence, the Tm in data set [2] was determined as 42.3 °C.

(Values after the array DNA melting data of Ke et al. (doi:10.1101/2024.01.08.574731).)
